Laboratory results reported in ChEMBL document CHEMBL4334552, “Discovery of BMS-986260, a Potent, Selective, and Orally Bioavailable TGFβR1 Inhibitor as an Immuno-oncology Agent” (ACS Med Chem Lett, 2020).
Values after ≈ are worked out from the molar mass of the structure shown. Active and inactive are the calls of the source. No cut-off for these calls is given here.

Tests used:
TGF-beta receptor type-2 = TGF-beta receptor type-2 (Homo sapiens, UniProt P37173); experiment: Inhibition of wild type His-tagged TGFBR2 kinase domain (unknown origin) incubated for 1 hr by HTRF analysis
[1] = Metabolic stability of compound in human liver microsomes assessed as compound remaining; format: ADME, Microsome
TGF-beta receptor type-1 = target: T1, TGF-beta receptor type-1 (Mus musculus, UniProt Q64729); experiment: Inhibition of TGFbetaR1 in TGFbeta-stimulated mouse NIH3T3 cells assessed as reduction in SMAD3 phosphorylation; format: cell-based
T1 sequence (Q64729 whole entry): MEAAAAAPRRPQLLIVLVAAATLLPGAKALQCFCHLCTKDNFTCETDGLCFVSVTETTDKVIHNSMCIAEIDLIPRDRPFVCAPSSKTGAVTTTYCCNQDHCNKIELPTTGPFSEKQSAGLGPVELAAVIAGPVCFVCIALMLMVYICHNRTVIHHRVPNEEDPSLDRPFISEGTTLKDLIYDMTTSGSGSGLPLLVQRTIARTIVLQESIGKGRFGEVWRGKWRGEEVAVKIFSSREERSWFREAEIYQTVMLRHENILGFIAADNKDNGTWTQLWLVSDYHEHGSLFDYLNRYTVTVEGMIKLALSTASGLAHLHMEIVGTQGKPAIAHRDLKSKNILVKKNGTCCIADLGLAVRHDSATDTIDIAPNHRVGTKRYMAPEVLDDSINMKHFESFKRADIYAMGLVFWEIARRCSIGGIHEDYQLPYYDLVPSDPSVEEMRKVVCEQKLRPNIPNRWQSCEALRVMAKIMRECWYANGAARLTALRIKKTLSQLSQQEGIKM

Cytochrome P450 2C8 [2] = target: T2, Cytochrome P450 2C8 (Homo sapiens, UniProt P10632); experiment: Inhibition of recombinant CYP2C8 (unknown origin); format: ADME
T2 sequence (P10632 whole entry): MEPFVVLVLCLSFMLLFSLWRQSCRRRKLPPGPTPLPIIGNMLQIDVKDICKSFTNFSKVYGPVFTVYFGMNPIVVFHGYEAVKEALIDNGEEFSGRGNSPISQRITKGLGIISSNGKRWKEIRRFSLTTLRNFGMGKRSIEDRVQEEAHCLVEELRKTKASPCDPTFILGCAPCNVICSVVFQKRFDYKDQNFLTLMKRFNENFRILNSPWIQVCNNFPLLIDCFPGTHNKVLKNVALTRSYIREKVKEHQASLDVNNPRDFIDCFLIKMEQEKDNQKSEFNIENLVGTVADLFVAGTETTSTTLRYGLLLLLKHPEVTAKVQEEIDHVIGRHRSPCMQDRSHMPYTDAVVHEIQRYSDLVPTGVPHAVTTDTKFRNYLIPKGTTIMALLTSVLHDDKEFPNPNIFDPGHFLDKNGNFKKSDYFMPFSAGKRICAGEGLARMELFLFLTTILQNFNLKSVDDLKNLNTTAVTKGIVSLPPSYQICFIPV

[3] = Aqueous solubility of the compound at pH 6.5; format: physicochemical; conditions: aqueous solution, read-out: solubility
[4] = Cmax in Sprague Dawley rat at 10 mg/kg, po; format: ADME, organism-based; design: dose 10 mg/kg, route oral; conditions: in vivo
Procedure, shortened: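 Male Sprague–Dawley rats, n = 3, given 5 mg/kg iv or 10 mg/kg po as a PEG400 solution.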

[5] = Total AUC in Sprague Dawley rat at 5 mg/kg, iv; format: ADME, organism-based; design: dose 5 mg/kg, route intravenous, time AUCmax; conditions: in vivo
Procedure, shortened: (§1)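 Male Sprague–Dawley rats (n = 3) received a PEG400 solution iv at 5 mg/kg and po at 10 mg/kg.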

[6] = MRT in Sprague Dawley rat at 5 mg/kg, iv; format: ADME, organism-based; conditions: in vivo; procedure, shortened: as §1
[7] = Half life in Beagle dog at 1 mg/kg, iv; format: ADME, organism-based, Canis lupus familiaris; conditions: in vivo
Procedure, shortened: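 Male Beagle dogs (n = 2) pretreated with pentagastrin were given 1 mg/kg iv in 5:45:50 EtOH/PEG400/saline at 1 mL/kg. A 5 mg/kg oral arm used 5% ethanol, 45% PEG400, 50% 25 mM acetate buffer pH 4.0. Half-life was from the iv arm.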

[8] = MRT in Beagle dog at 1 mg/kg, iv; format: ADME, organism-based, Canis lupus familiaris; conditions: in vivo
Procedure, shortened: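 Male Beagle dogs (n = 2) were pretreated with pentagastrin and dosed iv at 1 mg/kg and po at 5 mg/kg. The oral vehicle was 5% ethanol, 45% PEG400 and 50% 25 mM acetate buffer pH 4.0. The iv vehicle was 5:45:50 EtOH/PEG400/saline at 1 mL/kg.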

[9] = Efflux ratio of permeability in human Caco2 cells; format: ADME, cell-based; conditions: Caco-2
[10] = Intrinsic permeability in human Caco2 cells; format: ADME, cell-based; conditions: Caco-2
MC-38 [11] = experiment: (§2) Antitumour activity against mouse MC38 cells allografted in C57Bl/6 mouse assessed as reduction in tumour growth at 3.75 to 15 mg/kg, po qd for 28 days cotreated with anti-PD1 at 10 mg/kg, ip every 4 days for 3 doses by digital caliper analysis; format: functional, organism-based
Procedure, shortened: (§3)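 C57/BL6 mice received 0.1 mL of MC38 cells (1 × 10^7 cells/mL) subcutaneously in the right flank. Mice were randomized at about 100 mm3, typically day 5. Oral dosing was once daily for 28 days at 3.75, 7.5 or 15 mg/kg. Anti-PD-1 was given at 10 mg/kg IP every 4 days for three doses. Isotype IgG1 MOPC-21 served as control on the same schedule.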

MC-38 [12] = experiment: Induction of long-term antitumor memory response in compound-mediated tumor cured C57Bl/6 mouse allografted with mouse MC38 cells assessed as reduction in tumor growth following rechallenge with newly implanted mouse MC38 cells treated at 3.75 to 15 mg/kg, po qd for 28 days and cotreated with anti-PD1 at 10 mg/kg, ip every 4 days for 3 doses prior to MC38 cells rechallenge by digital caliper analysis; format: functional, organism-based
Procedure, shortened: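 Mice cured by oral dosing plus anti-PD-1 (10 mg/kg IP, every 4 days, three doses) were re-implanted with MC38 or LL2 cells. Tumor growth was compared with naive mice.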

4T1 = experiment: Inhibition of metastasis in mouse 4T1 cells allografted in Balb/C mouse at 3.75 to 7.5 mg/kg, po qd for 28 days cotreated with anti-PD1 at 10 mg/kg, ip every 4 days for 3 doses by India ink/Fekete's solution based staining; format: functional, organism-based
[13] = Cardiovascular toxicity in dog assessed as valvulo-pathy at 5 mg/kg, po for 10 days; format: organism-based, Canis lupus familiaris; conditions: in vivo, 240 h
Procedure, shortened: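 Exploratory toxicology studies of 10 days with daily oral dosing in rats and dogs. Cardiovascular findings, including valvulopathy and aortic pathology, were assessed.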

Salmonella typhimurium = experiment: Genotoxicity against Salmonella typhimurium by Ames test; format: toxicity, organism-based; conditions: salmonella enterica subsp. enterica serovar typhimurium
Cytochrome P450 2C8 [14] = target: T2, Cytochrome P450 2C8; experiment: Induction of recombinant CYP2C8 (unknown origin) up to 24 microM; format: ADME; conditions: recombinant enzyme
Cytochrome P450 3A4 = Cytochrome P450 3A4 (Homo sapiens, UniProt P08684); experiment: Induction of recombinant CYP3A4 (unknown origin) up to 24 microM; format: ADME; conditions: recombinant enzyme
MC-38 [15] = experiment: as §2, with “doses measured for ten doubling times after cessation of treatment” for “doses”; format: functional, organism-based; procedure, shortened: as §3

Chain of TGF-beta receptor type-2 (P37173 whole entry, the tested form may be a part): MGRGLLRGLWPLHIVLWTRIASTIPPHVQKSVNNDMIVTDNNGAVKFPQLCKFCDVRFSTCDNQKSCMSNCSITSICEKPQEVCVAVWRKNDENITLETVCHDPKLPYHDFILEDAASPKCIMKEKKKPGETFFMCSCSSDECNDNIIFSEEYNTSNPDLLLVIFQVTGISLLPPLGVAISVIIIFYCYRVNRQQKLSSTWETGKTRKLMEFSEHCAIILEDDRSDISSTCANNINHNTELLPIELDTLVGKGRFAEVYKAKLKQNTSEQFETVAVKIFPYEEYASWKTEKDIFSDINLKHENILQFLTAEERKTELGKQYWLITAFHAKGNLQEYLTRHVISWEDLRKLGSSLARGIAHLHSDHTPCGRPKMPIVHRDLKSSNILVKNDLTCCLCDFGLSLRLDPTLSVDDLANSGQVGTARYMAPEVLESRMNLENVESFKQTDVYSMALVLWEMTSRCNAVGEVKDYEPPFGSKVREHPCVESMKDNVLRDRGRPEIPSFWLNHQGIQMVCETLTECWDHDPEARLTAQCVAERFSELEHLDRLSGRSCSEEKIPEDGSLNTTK
Chain of Cytochrome P450 3A4 (P08684 whole entry): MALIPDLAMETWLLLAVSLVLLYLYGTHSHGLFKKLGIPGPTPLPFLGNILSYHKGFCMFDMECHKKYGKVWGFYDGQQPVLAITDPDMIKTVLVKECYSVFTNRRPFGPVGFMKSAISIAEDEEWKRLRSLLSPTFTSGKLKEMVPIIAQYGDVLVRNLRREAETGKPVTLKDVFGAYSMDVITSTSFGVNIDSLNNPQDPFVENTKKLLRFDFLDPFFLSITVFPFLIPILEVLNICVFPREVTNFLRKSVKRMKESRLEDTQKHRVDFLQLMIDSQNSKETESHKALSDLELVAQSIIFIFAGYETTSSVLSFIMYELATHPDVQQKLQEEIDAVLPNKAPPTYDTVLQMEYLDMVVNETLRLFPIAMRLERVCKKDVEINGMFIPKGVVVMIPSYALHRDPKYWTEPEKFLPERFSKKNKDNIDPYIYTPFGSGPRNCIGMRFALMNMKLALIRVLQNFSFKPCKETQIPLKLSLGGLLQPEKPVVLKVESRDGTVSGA

- IC50 (TGF-beta receptor type-2): > 15 µM
- Stability [1]: 77%
- IC50 (TGF-beta receptor type-1): 50 nM
- IC50 (Cytochrome P450 2C8 [2]): > 20 µM
- solubility [3]: 47 µg/mL (≈ 123 µM)
- Cmax [4]: 12.7 µM
- AUC [5]: 39.6 µM·h
- MRT [6]: 7.2 h
- half-life [7]: 300 min
- MRT [8]: 3.1 h
- efflux ratio [9]: 2.5
- Papp [10]: 27.2 ×10⁻⁶ cm/s
- Activity (Cytochrome P450 2C8 [14]): Not Active
- Activity (Cytochrome P450 3A4): Not Active
SMILES: N#Cc1cnc2ccc(-c3c(-c4ccc(F)c(Cl)c4)ncn3CCO)nn12
- inhibition (MC-38 [11]): Active
- Activity (MC-38 [12]): Active
- inhibition (4T1): Active
- Activity [13]: Toxic
- Activity (Salmonella typhimurium): Non-Toxic
- inhibition (MC-38 [15]): Active
